Measured values: ChEMBL document CHEMBL1122709, “Synthesis and biological activity of a new class of cytotoxic agents: N-(3-oxoprop-1-enyl)-substituted pyrimidines and purines” (J Med Chem, 1984)

What was measured:
HeLa [1] = assay: Inhibition of HeLa cells growth (cytotoxicity); format: functional; conditions: Homo sapiens, read-out: ID50 (the source's name)
Procedure, shortened: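 HeLa cells in complete medium, grown to 1.7 × 10^5/mL (100 mL culture). Incubated 16 h with varying concentrations of inhibitor, then growth inhibition assessed.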

HeLa [2] = assay: Inhibition of macromolecular synthesis in HeLa cells assayed by the incorporation of radioactive thymidine into DNA; format: functional, cell-based; conditions: Homo sapiens
Procedure, shortened: (§1)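 HeLa S3 suspension culture in MEM with 5% fetal calf serum and 2 mM L-glutamine. Cells incubated with 0.5 μCi of labeled precursor: [methyl-3H]thymidine for DNA, [5,6-3H]uridine (40 Ci/mmol) for RNA, L-[4,5-3H]leucine (56 Ci/mmol) for protein. Synthesis rate taken as precursor uptake into cold TCA-insoluble material.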

HeLa [3] = assay: Inhibition of macromolecular synthesis in HeLa cells assayed by the incorporation of radioactive leucine into protein; format: functional, cell-based; conditions: Homo sapiens; procedure, shortened: as §1
HeLa [4] = assay: Inhibition of macromolecular synthesis in HeLa cells assayed by the incorporation of radioactive uridine into RNA; format: functional, cell-based; conditions: Homo sapiens; procedure, shortened: as §1
[5] = Compound was evaluated for its half-life when nucleophile was added in solution buffered at pH 7.2 in the presence of glutathione; format: ADME; conditions: buffered solution with added nucleophile (glutathione)
Procedure, shortened: (§2)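 Half-life of each compound measured in aqueous solution buffered at pH 7.2 with a nucleophile, glutathione or aminoethanol, added. Reaction followed kinetically as disappearance of the propenal.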

[6] = Compound was evaluated for its half-life when nucleophile was added in solution buffered at pH 7.2 in the presence of aminoethanol; format: ADME; conditions: buffered solution with added nucleophile (aminoethanol); procedure, shortened: as §2

## O=C/C=C/n1ccc(=O)[nH]c1=O
HeLa [1]
  IC50: 4 µM
HeLa [2]
  IC50: 30 µM
HeLa [3]
  IC50: 30 µM
HeLa [4]
  IC50: 30 µM

## O=C/C=C/n1cc(C(F)(F)F)c(=O)[nH]c1=O
HeLa [2]
  IC50: 60 µM
HeLa [3]
  IC50: 80 µM
HeLa [4]
  IC50: > 100 µM

## CC(=O)/C=C/n1cc(C)c(=O)[nH]c1=O
HeLa [2]
  IC50: > 100 µM
HeLa [3]
  IC50: > 100 µM
HeLa [4]
  IC50: > 100 µM

## Cc1cn(COCCO)c(=O)n(/C=C/C=O)c1=O
HeLa [1]
  IC50: 6 µM
HeLa [2]
  IC50: 20 µM
HeLa [3]
  IC50: 20 µM
HeLa [4]
  IC50: 20 µM

## Cc1cn(C)c(=O)n(/C=C/C=O)c1=O
HeLa [1]
  IC50: 3 µM
HeLa [2]
  IC50: 10 µM
HeLa [3]
  IC50: 15 µM
HeLa [4]
  IC50: 15 µM

## Cc1cn(/C=C/C=N/O)c(=O)[nH]c1=O
HeLa [2]
  IC50: > 100 µM
HeLa [3]
  IC50: > 100 µM
HeLa [4]
  IC50: > 100 µM

## Cc1cn([C@H]2C[C@H](O)[C@@H](CO)O2)c(=O)n(/C=C/CO)c1=O
HeLa [1]
  IC50: 60 µM
HeLa [2]
  IC50: 5 µM
HeLa [3]
  IC50: > 100 µM
HeLa [4]
  IC50: 5 µM

## CCOC(=O)/C=C/n1cnc2c(N)ncnc21
HeLa [2]
  IC50: 60 µM
HeLa [3]
  IC50: 100 µM
HeLa [4]
  IC50: 100 µM

## Nc1ncnc2c1ncn2/C=C/C=O
HeLa [1]
  IC50: 2 µM
[5]
  half-life: 2.1 min
HeLa [2]
  IC50: 30 µM
[6]
  half-life: 15 h
HeLa [3]
  IC50: > 100 µM
HeLa [4]
  IC50: > 100 µM

## N#C/C=C/n1c(=O)ccn([C@H]2C[C@H](O)[C@@H](CO)O2)c1=O
HeLa [2]
  IC50: 100 µM
HeLa [3]
  IC50: > 100 µM
HeLa [4]
  IC50: 100 µM

## Cc1cn([C@H]2C[C@H](O)[C@@H](CO)O2)c(=O)n(/C=C/C=O)c1=O
HeLa [1]
  IC50: 1 µM
[5]
  half-life: 8 min
HeLa [2]
  IC50: 0.5 µM
[6]
  half-life: 25 h
HeLa [3]
  IC50: 15 µM
HeLa [4]
  IC50: 20 µM

## CC(=O)/C=C/n1c(=O)ccn([C@H]2C[C@H](O)[C@@H](CO)O2)c1=O
HeLa [1]
  IC50: 6 µM
HeLa [2]
  IC50: 1.5 µM
HeLa [3]
  IC50: > 100 µM
HeLa [4]
  IC50: 6 µM

## Nc1ccn(/C=C/C=O)c(=O)n1
HeLa [1]
  IC50: 15 µM
HeLa [2]
  IC50: > 100 µM
HeLa [3]
  IC50: > 100 µM
HeLa [4]
  IC50: > 100 µM

## Cc1cn(/C=C/C=O)c(=O)[nH]c1=O
HeLa [1]
  IC50: 1 µM
[5]
  half-life: 3.5 min
HeLa [2]
  IC50: 23 µM
[6]
  half-life: 18 h
HeLa [3]
  IC50: 25 µM
HeLa [4]
  IC50: 100 µM

## O=C/C=C/n1cc(CO)c(=O)[nH]c1=O
HeLa [2]
  IC50: > 100 µM
HeLa [3]
  IC50: > 100 µM
HeLa [4]
  IC50: > 100 µM

## O=C/C=C/n1c(=O)ccn([C@H]2C[C@H](O)[C@@H](CO)O2)c1=O
HeLa [1]
  IC50: 1 µM
HeLa [2]
  IC50: 0.8 µM
HeLa [3]
  IC50: 15 µM
HeLa [4]
  IC50: 15 µM

## O=C/C=C/n1c(=O)c(I)cn([C@H]2C[C@H](O)[C@@H](CO)O2)c1=O
HeLa [1]
  IC50: 20 µM
HeLa [2]
  IC50: 0.3 µM
HeLa [3]
  IC50: 15 µM
HeLa [4]
  IC50: 80 µM

## Nc1nc(O)c2ncn(/C=C/C=O)c2n1
HeLa [1]
  IC50: 24 µM
HeLa [2]
  IC50: > 100 µM
HeLa [3]
  IC50: > 100 µM
HeLa [4]
  IC50: 50 µM

## O=C/C=C/n1c(=O)ccn(C2O[C@H](CO)[C@@H](O)[C@H]2O)c1=O (stereo partly drawn)
HeLa [1]
  IC50: 9 µM
HeLa [2]
  IC50: 10 µM
HeLa [3]
  IC50: > 100 µM
HeLa [4]
  IC50: 3 µM

## Cc1cn([C@@H]2O[C@H](CO)[C@@H](O)[C@@H]2O)c(=O)n(/C=C/C=O)c1=O
HeLa [1]
  IC50: 40 µM
HeLa [2]
  IC50: 40 µM
HeLa [3]
  IC50: > 100 µM
HeLa [4]
  IC50: 100 µM

## Cc1cn([C@@H]2O[C@H](CO)[C@@H](O)[C@H]2O)c(=O)n(/C=C/C=O)c1=O
HeLa [2]
  IC50: > 100 µM
HeLa [3]
  IC50: > 100 µM
HeLa [4]
  IC50: 100 µM

## Cc1cn(/C=C/CO)c(=O)[nH]c1=O
HeLa [2]
  IC50: > 100 µM
HeLa [3]
  IC50: > 100 µM
HeLa [4]
  IC50: > 100 µM

## Cc1cn(/C=C/C#N)c(=O)[nH]c1=O
HeLa [2]
  IC50: > 100 µM
HeLa [3]
  IC50: > 100 µM
HeLa [4]
  IC50: > 100 µM

## O=C/C=C/n1cc(F)c(=O)[nH]c1=O
HeLa [1]
  IC50: 3 µM
HeLa [2]
  IC50: 60 µM
HeLa [3]
  IC50: 40 µM
HeLa [4]
  IC50: 90 µM
